Square brackets hold non-standard residues; d marks the D form. Peptide text beside a SMILES is read from it. Oic = O=C(O)[C@@H]1C[C@@H]2CCCC[C@@H]2N1; Hyp = O=C(O)[C@@H]1C[C@@H](O)CN1; Pip(4-aza) = O=C(O)[C@@H]1CNCCN1; hArg = N=C(N)NCCCC[C@H](N)C(=O)O; Tic = O=C(O)[C@@H]1Cc2ccccc2CN1; ΔPro = O=C(O)[C@@H]1C=CCN1; Aze = O=C(O)[C@@H]1CCN1; Dab = NCC[C@H](N)C(=O)O
Key:
Neuropilin-1 [1] = biological target: T1, Neuropilin-1 (Homo sapiens, UniProt O14786); test: Inhibition of human biotinylated VEGF-A165 binding to recombinant human NRP1 receptor at 50 uM after 2 hrs by chemiluminescence analysis relative to control
Outline: (§1)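 Wells coated overnight at 4 °C with recombinant human NRP-1 (200 ng/well), blocked with 0.5% BSA/PBS. Peptide in PBS and biotinylated human VEGF-A165 (400 ng/mL, in PBS with 4 µg/mL heparin) incubated 2 h at room temperature. Detection by streptavidin-HRP and luminol chemiluminescence. Controls: ligand only (positive) and uncoated wells (negative). % inhibition calculated from these. IC50 by nonlinear regression.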

Neuropilin-1 [2] = biological target: T1, Neuropilin-1; test: Inhibition of human biotinylated VEGF-A165 binding to recombinant human NRP1 receptor after 2 hrs by chemiluminescence analysis; outline: as §1
Neuropilin-1 [3] = biological target: T1, Neuropilin-1; test: Inhibition of human biotinylated VEGF-A165 binding to recombinant human NRP1 receptor at 1 uM after 2 hrs by chemiluminescence analysis relative to control; outline: as §1
Neuropilin-1 [4] = biological target: T1, Neuropilin-1; test: Inhibition of human biotinylated VEGF-A165 binding to recombinant human NRP1 receptor at 25 uM after 2 hrs by chemiluminescence analysis relative to control; outline: as §1
Neuropilin-1 [5] = biological target: T1, Neuropilin-1; test: Inhibition of human biotinylated VEGF-A165 binding to recombinant human NRP1 receptor at 10 uM after 2 hrs by chemiluminescence analysis relative to control; outline: as §1
Neuropilin-1 [6] = biological target: T1, Neuropilin-1; test: Inhibition of human biotinylated VEGF-A165 binding to recombinant human NRP1 receptor at 5 uM after 2 hrs by chemiluminescence analysis relative to control; outline: as §1
Neuropilin-1 [7] = biological target: T1, Neuropilin-1; test: Inhibition of human biotinylated VEGF-A165 binding to recombinant human NRP1 receptor at 100 uM after 2 hrs by chemiluminescence analysis relative to control; outline: as §1
Neuropilin-1 [8] = biological target: T1, Neuropilin-1; test: Inhibition of human biotinylated VEGF-A165 binding to recombinant human NRP1 receptor at 2.5 uM after 2 hrs by chemiluminescence analysis relative to control; outline: as §1
Neuropilin-1 [9] = biological target: Neuropilin-1 (Rattus norvegicus, UniProt Q9QWJ9); test: Inhibition of human biotinylated VEGF-A165 binding to Fc-tagged recombinant rat NRP1 receptor after 2 hrs by colorimetric analysis
[10] = biological target: Neuropilin-1 (Rattus norvegicus) (UniProt Q9QWJ9); test: Inhibition of human biotinylated VEGF-A165 binding to Fc-tagged recombinant rat NRP1 receptor at 0.3 uM after 2 hrs by colorimetric analysis relative to control
[11] = biological target: Neuropilin-1 (Rattus norvegicus) (UniProt Q9QWJ9); test: Inhibition of human biotinylated VEGF-A165 binding to Fc-tagged recombinant rat NRP1 receptor at 1 uM after 2 hrs by colorimetric analysis relative to control
[12] = biological target: Neuropilin-1 (Rattus norvegicus) (UniProt Q9QWJ9); test: Inhibition of human biotinylated VEGF-A165 binding to Fc-tagged recombinant rat NRP1 receptor at 3 uM after 2 hrs by colorimetric analysis relative to control
[13] = biological target: Neuropilin-1 (Rattus norvegicus) (UniProt Q9QWJ9); test: Inhibition of human biotinylated VEGF-A165 binding to Fc-tagged recombinant rat NRP1 receptor at 0.1 uM after 2 hrs by colorimetric analysis relative to control
[14] = biological target: Neuropilin-1 (Rattus norvegicus) (UniProt Q9QWJ9); test: Inhibition of human biotinylated VEGF-A165 binding to Fc-tagged recombinant rat NRP1 receptor at 10 uM after 2 hrs by colorimetric analysis relative to control
[15] = Half life in human plasma at 1 umol/ml up to 96 hrs by RP-HPLC and LC/MS analysis; type: ADME, cell-free
Outline: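 Citrate plasma pooled from four healthy donors, stored at –80 °C, preactivated 20 min at 37 °C with shaking. Aqueous peptide stock diluted into plasma to ~1 µmol/mL final and incubated 0–96 h. Aliquots quenched with equal volume 98% ethanol, centrifuged, supernatant lyophilized, reconstituted in water, analysed by RP-HPLC (LC-MS for selected samples). Half-life obtained by nonlinear regression.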

T1 sequence (O14786 whole entry): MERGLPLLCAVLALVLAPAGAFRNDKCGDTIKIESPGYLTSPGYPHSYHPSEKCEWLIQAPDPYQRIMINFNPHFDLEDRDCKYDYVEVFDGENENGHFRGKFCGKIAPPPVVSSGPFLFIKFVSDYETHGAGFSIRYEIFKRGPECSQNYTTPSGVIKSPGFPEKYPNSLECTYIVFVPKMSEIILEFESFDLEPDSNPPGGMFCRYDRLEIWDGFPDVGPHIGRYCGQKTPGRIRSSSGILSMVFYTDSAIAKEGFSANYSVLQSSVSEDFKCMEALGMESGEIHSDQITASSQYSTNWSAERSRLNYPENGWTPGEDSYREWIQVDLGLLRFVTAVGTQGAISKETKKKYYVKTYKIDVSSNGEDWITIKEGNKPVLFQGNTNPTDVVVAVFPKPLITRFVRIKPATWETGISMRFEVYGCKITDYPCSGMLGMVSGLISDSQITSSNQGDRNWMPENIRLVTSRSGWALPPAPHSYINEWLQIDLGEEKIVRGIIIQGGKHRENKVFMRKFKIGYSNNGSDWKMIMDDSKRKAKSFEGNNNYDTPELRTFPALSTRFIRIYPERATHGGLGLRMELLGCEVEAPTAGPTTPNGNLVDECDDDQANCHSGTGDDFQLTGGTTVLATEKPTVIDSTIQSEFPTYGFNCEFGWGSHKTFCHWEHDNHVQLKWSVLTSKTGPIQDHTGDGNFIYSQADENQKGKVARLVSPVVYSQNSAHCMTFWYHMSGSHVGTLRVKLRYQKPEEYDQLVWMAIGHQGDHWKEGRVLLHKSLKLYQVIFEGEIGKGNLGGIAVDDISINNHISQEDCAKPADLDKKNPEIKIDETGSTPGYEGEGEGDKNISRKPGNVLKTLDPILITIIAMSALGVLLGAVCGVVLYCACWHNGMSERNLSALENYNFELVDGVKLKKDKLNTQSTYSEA

| inhibition (Neuropilin-1 [1]) [%] | IC50 (Neuropilin-1 [2]; read-out: IC50) [µM] | IC50 (Neuropilin-1 [2]; read-out: pIC50 (converted)) [µM] | inhibition (Neuropilin-1 [3]) [%] | inhibition (Neuropilin-1 [4]) [%] | inhibition (Neuropilin-1 [5]) [%] | inhibition (Neuropilin-1 [6]) [%] | inhibition (Neuropilin-1 [7]) [%] | inhibition (Neuropilin-1 [8]) [%] | IC50 (Neuropilin-1 [9]) [nM] | inhibition [10] [%] | inhibition [11] [%] | inhibition [12] [%] | inhibition [13] [%] | inhibition [14] [%] | half-life at 1000 µM [15] [days] | Compound |
| --- | --- | --- | --- | --- | --- | --- | --- | --- | --- | --- | --- | --- | --- | --- | --- | --- |
| 75.8 | 11.7 | 10.7 | 7.7 | 69.1 | 49.6 | 30.1 | 78.8 | 12.9 |  |  |  |  |  |  |  | N=C(N)NCCCC[C@H](N)C(=O)NCCCC[C@H](N)C(=O)N[C@@H](CCN)C(=O)N1CC[C@H]1C(=O)N[C@@H](CCCNC(=N)N)C(=O)O (H-K(hArg)[Dab][Aze]R-OH) |
| 76 | 9.2 |  | 22.5 | 67.3 | 54.3 | 36 | 78.6 | 22.3 |  |  |  |  |  |  |  | N=C(N)NCCCC[C@H](N)C(=O)NCCCC[C@H](N)C(=O)N[C@@H](CCN)C(=O)N1C[C@H](O)C[C@H]1C(=O)N[C@@H](CCCNC(=N)N)C(=O)O (H-K(hArg)[Dab][Hyp]R-OH) |
| 76.6 | 8.9 |  | 13.8 | 70.4 | 58.6 | 43.7 | 79.8 | 31.4 | 200 | 59.6 | 83.7 | 92.8 | 35.8 | 99.6 |  | N=C(N)NCCCC[C@H](N)C(=O)NCCCC[C@H](N)C(=O)N[C@@H](CCN)C(=O)N1CCC[C@H]1C(=O)N[C@@H](CCCNC(=N)N)C(=O)O (H-K(hArg)[Dab]PR-OH) |
| 67.9 | 20.9 |  |  | 54.1 | 37.1 |  | 77 |  | 1000 | 4.7 | 41.4 | 79 |  | 92.2 |  | N=C(N)NCCCC[C@H](N)C(=O)NCCCC[C@H](N)C(=O)N1CCC[C@H]1C(=O)N1CCC[C@H]1C(=O)N[C@@H](CCCNC(=N)N)C(=O)O (H-K(hArg)PPR-OH) |
| 63.1 | 21.3 |  |  | 56.8 | 36.7 |  | 71.7 |  |  |  |  |  |  |  |  | N=C(N)NCCCC[C@H](N)C(=O)NCCCC[C@H](N)C(=O)N1C[C@H](O)C[C@H]1C(=O)N1C[C@H](O)C[C@H]1C(=O)N[C@@H](CCCNC(=N)N)C(=O)O (H-K(hArg)[Hyp][Hyp]R-OH) |
| 53.6 | 48.6 |  |  | 41.9 | 30 |  | 59.9 |  |  |  |  |  |  |  |  | N=C(N)NCCCC[C@H](N)C(=O)NCCCC[C@H](N)C(=O)N1CC[C@H]1C(=O)N1CC[C@H]1C(=O)N[C@@H](CCCNC(=N)N)C(=O)O (H-K(hArg)[Aze][Aze]R-OH) |
| 77.6 | 7.2 |  | 32.9 | 68.2 | 53.4 | 47.8 | 83.6 | 42.1 |  |  |  |  |  |  |  | N=C(N)NCCCC[C@H](N)C(=O)NCCCC[C@H](N)C(=O)N1[C@H](C(=O)N2[C@H](C(=O)N[C@@H](CCCNC(=N)N)C(=O)O)C[C@@H]3CCCC[C@@H]32)C[C@@H]2CCCC[C@@H]21 (H-K(hArg)[Oic][Oic]R-OH) |
| 63.3 | 16 |  |  | 58.7 | 45 |  | 70.8 |  |  |  |  |  |  |  |  | N=C(N)NCCCC[C@H](N)C(=O)NCCCC[C@H](N)C(=O)N1CCNC[C@H]1C(=O)N1CCNC[C@H]1C(=O)N[C@@H](CCCNC(=N)N)C(=O)O (H-K(hArg)[Pip(4-aza)][Pip(4-aza)]R-OH) |
| 43.8 | 84.1 | 83.2 |  | 35 | 30.8 |  | 58.2 |  |  |  |  |  |  |  |  | H-ATWLPPR-OH |
| 72.2 | 14 |  |  | 61.3 | 45.4 |  | 79.3 |  |  |  |  |  |  |  |  | N=C(N)NCCCC[C@H](N)C(=O)NCCCC[C@H](N)C(=O)N1CC=C[C@H]1C(=O)N1CC=C[C@H]1C(=O)N[C@@H](CCCNC(=N)N)C(=O)O (H-K(hArg)[ΔPro][ΔPro]R-OH) |
| 17.2 | > 100 |  |  | 35 | 31.5 |  | 0 |  |  |  |  |  |  |  |  | N=C(N)NCCCC[C@H](N)C(=O)NCCCC[C@H](N)C(=O)N[C@@H](CCN)C(=O)N1Cc2ccccc2C[C@H]1C(=O)N[C@@H](CCCNC(=N)N)C(=O)O (H-K(hArg)[Dab][Tic]R-OH) |
| 46 | 80.5 |  |  | 34.8 | 20.8 |  | 51.8 |  |  |  |  |  |  |  |  | N=C(N)NCCCC[C@H](N)C(=O)NCCCC[C@H](N)C(=O)N[C@@H](CCN)C(=O)N1CCNC[C@H]1C(=O)N[C@@H](CCCNC(=N)N)C(=O)O (H-K(hArg)[Dab][Pip(4-aza)]R-OH) |
| 40.7 | > 100 |  |  | 31.4 | 24.7 |  | 45.2 |  |  |  |  |  |  |  |  | N=C(N)NCCCC[C@H](N)C(=O)NCCCC[C@H](N)C(=O)N1Cc2ccccc2C[C@H]1C(=O)N1Cc2ccccc2C[C@H]1C(=O)N[C@@H](CCCNC(=N)N)C(=O)O (H-K(hArg)[Tic][Tic]R-OH) |
| 84.4 | 4.3 |  | 29.9 | 78.1 | 70.7 | 58 | 87.1 | 44.8 |  |  |  |  |  |  | 2.13 | N=C(N)NCCCC[C@H](N)C(=O)NCCCC[C@H](N)C(=O)N[C@@H](CCN)C(=O)N1CC=C[C@H]1C(=O)N[C@@H](CCCNC(=N)N)C(=O)O (H-K(hArg)[Dab][ΔPro]R-OH) |
| 79.5 | 2.3 |  | 37.7 | 77.7 | 63.4 | 52.3 | 83 | 50.9 |  |  |  |  |  |  | 2.29 | N=C(N)NCCCC[C@H](N)C(=O)NCCCC[C@H](N)C(=O)N[C@@H](CCN)C(=O)N1[C@H](C(=O)N[C@@H](CCCNC(=N)N)C(=O)O)C[C@@H]2CCCC[C@@H]21 (H-K(hArg)[Dab][Oic]R-OH) |
